Source: ChEMBL document CHEMBL1154182 (J Med Chem, 2009)
Numbered stars: 1 amine (or outer) side, 2 acyl side, 3 side chain; on linkers, the order of the positions; unused ones are H or OH. Bridge positions count the residues as written; N and C are the ends. Square brackets hold non-standard residues; d marks the D form. Peptide text beside a SMILES is read from it. 1Nal = N[C@@H](Cc1cccc2ccccc12)C(=O)O; 2Nal = N[C@@H](Cc1ccc2ccccc2c1)C(=O)O; CH2 = C([*:1])[*:2]

Experiments:
[1] = biological target: T1, Delta-type opioid receptor (Rattus norvegicus, UniProt P33533); test: Agonist activity at rat delta opioid receptor expressed in rat C6 cells assessed as inhibition of forskolin-stimulated cAMP production after 30 mins by radioimmunoassay
[2] = biological target: Mu-type opioid receptor (Rattus norvegicus) (UniProt P33535); test: Agonist activity at rat mu opioid receptor expressed in rat C6 cells assessed as stimulation of [35S]GTPgammaS binding at 10 uM after 1 hr by liquid scintillation counting relative to DAMGO; assay type: functional, cell-based
Procedure, shortened: (§1)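 Membranes (20-30 μg protein) from C6-MOR, C6-DOR or CHO-KOR cells incubated 1 h at 25 °C in 50 mM Tris-HCl pH 7.4, 100 mM NaCl, 5 mM MgCl2 with 0.1 nM [35S]GTPγS, 100 μM GDP and peptide at 0.001-10000 nM or 10 μM. Filtered and counted.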

[3] = biological target: Delta-type opioid receptor (Rattus norvegicus) (UniProt P33533); conditions: C6, 1 uM
[4] = biological target: T2, Kappa-type opioid receptor (Homo sapiens, UniProt P41145); test: Displacement of [3H]diprenorphine from human kappa opioid receptor expressed in CHO cells after 1 hr by liquid scintillation counting; assay type: cell-based
Procedure, shortened: (§2)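 Membranes from C6 glioma cells stably expressing rat MOR or DOR, or CHO cells expressing human KOR (10-20 μg protein), incubated with 0.2 nM [3H]diprenorphine and increasing peptide concentrations in 50 mM Tris-HCl pH 7.4 for 1 h at 25 °C. Filtered and counted by scintillation. Nonspecific binding defined with 10 μM naloxone.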

[5] = biological target: Delta-type opioid receptor (Rattus norvegicus) (UniProt P33533); conditions: C6, 1 uM; remark: listed apart in the source
[6] = biological target: T2, Kappa-type opioid receptor; test: Agonist activity at human kappa opioid receptor expressed in CHO cells assessed as stimulation of [35S]GTPgammaS binding after 1 hr by liquid scintillation counting; assay type: functional, cell-based; procedure, shortened: as §1
[7] = biological target: T1, Delta-type opioid receptor; test: Displacement of [3H]diprenorphine from rat delta opioid receptor expressed in rat C6 cells after 1 hr by liquid scintillation counting; assay type: cell-based; procedure, shortened: as §2
[8] = biological target: T2, Kappa-type opioid receptor; test: Agonist activity at human kappa opioid receptor expressed in CHO cells assessed as stimulation of [35S]GTPgammaS binding at 10 uM after 1 hr by liquid scintillation counting relative to U69593; assay type: functional, cell-based; procedure, shortened: as §1
[9] = biological target: Delta-type opioid receptor (Rattus norvegicus) (UniProt P33533); test: Agonist activity at rat delta opioid receptor expressed in rat C6 cells assessed as stimulation of [35S]GTPgammaS binding at 10 uM after 1 hr by liquid scintillation counting relative to SNC80; assay type: functional, cell-based; procedure, shortened: as §1
[10] = biological target: T1, Delta-type opioid receptor; test: Binding affinity to rat delta opioid receptor expressed in rat C6 cells; assay type: cell-based; procedure, shortened: as §2
Mu-type opioid receptor [11] = biological target: T3, Mu-type opioid receptor (Rattus norvegicus, UniProt P33535); test: Displacement of [3H]diprenorphine from rat mu opioid receptor expressed in rat C6 cells after 1 hr by liquid scintillation counting; assay type: cell-based; procedure, shortened: as §2
Mu-type opioid receptor [12] = biological target: T3, Mu-type opioid receptor; test: Agonist activity at rat mu opioid receptor expressed in rat C6 cells assessed as stimulation of [35S]GTPgammaS binding after 1 hr by liquid scintillation counting; assay type: functional, cell-based; procedure, shortened: as §1
[13] = biological target: Delta-type opioid receptor (Rattus norvegicus) (UniProt P33533); test: Ratio of compound Ki to 5R,8S,11S,14S)-14-((S)-2-amino-3-(4-hydroxyphenyl)propanamido)-8,11-dibenzyl-7,10,13-trioxo-1,3-dithia-6,9,12-triazacyclopentadecane-5-carboxamide Ki for rat delta opioid receptor expressed in rat C6 cells; assay type: cell-based
[14] = biological target: T2, Kappa-type opioid receptor; test: Ratio of compound Ki to 5R,8S,11S,14S)-14-((S)-2-amino-3-(4-hydroxyphenyl)propanamido)-8,11-dibenzyl-7,10,13-trioxo-1,3-dithia-6,9,12-triazacyclopentadecane-5-carboxamide Ki for human kappa opioid receptor expressed in CHO cells; assay type: cell-based

T2 sequence (P41145 whole entry): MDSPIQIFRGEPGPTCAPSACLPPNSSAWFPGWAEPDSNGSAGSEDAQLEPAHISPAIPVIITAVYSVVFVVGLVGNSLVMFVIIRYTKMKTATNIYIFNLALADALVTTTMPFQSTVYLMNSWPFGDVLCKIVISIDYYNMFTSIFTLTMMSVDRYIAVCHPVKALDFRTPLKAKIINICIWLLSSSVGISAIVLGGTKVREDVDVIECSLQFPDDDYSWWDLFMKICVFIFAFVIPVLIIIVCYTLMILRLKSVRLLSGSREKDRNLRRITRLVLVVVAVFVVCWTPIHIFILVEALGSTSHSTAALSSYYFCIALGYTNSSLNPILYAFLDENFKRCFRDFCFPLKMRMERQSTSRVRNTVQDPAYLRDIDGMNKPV
Delta-type opioid receptor (Rattus norvegicus), sequence (P33533 whole entry): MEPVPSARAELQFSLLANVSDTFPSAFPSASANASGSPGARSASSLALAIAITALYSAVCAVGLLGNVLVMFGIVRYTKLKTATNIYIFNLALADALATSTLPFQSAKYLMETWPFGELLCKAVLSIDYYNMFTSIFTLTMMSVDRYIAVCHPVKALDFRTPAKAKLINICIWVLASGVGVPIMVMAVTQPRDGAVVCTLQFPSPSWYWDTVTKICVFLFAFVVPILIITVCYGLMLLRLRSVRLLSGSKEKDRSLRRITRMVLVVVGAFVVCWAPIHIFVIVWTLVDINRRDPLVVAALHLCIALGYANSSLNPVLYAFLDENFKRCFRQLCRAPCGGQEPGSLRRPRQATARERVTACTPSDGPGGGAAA
T1 sequence (P33533 whole entry): as above
T3 sequence (P33535 whole entry): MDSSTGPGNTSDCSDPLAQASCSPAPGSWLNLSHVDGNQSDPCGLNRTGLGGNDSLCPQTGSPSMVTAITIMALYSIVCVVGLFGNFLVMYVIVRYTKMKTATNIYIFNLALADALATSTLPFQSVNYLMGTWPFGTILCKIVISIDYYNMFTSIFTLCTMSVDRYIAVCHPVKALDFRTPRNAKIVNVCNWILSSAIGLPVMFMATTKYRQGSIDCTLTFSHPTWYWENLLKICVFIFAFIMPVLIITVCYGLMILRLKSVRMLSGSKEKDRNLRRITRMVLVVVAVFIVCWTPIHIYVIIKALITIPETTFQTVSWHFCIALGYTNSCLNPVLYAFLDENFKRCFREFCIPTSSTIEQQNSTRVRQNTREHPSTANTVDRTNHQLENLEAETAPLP
Mu-type opioid receptor (Rattus norvegicus), sequence (P33535 whole entry): as above

Row | Structure (SMILES) | EC50 [1] [nM] | Efficacy [2] [%] | inhibition [3] [%] | Ki [4] [nM] | inhibition [5] [%] | EC50 [6] [nM] | Ki [7] [nM] | Efficacy [8] [%] | Efficacy [9] [%] | Ki [10] [nM] | Ki (Mu-type opioid receptor [11]) [nM] | EC50 (Mu-type opioid receptor [12]) [nM] | Ratio Ki [13] | Ratio Ki [14]
1 | NC(=O)[C@@H]1CSCSC[C@@H](NC(=O)[C@@H](N)Cc2ccc(O)cc2)C(=O)N[C@@H](Cc2ccccc2)C(=O)N[C@@H](Cc2ccc3ccccc3c2)C(=O)N1 (H-Y[dC]F[2Nal]C-NH2; linker 2-5 via CH2) | 36 | 99 | 55 | 1.3 | 37 | 12 | 0.48 | 89 | 7 | 2.1 | 0.47 | 1.2 | – | –
2 | NC(=O)[C@@H]1CSSC[C@@H](NC(=O)[C@@H](N)Cc2ccc(O)cc2)C(=O)N[C@@H](Cc2ccccc2)C(=O)N[C@@H](Cc2cccc3ccccc23)C(=O)N1 (H-Y[dC]F[1Nal]C-NH2; disulfide 2-5) | – | 88 | – | 11 | – | – | 7.1 | 100 | 15 | – | 2.5 | – | – | –
3 | NC(=O)[C@@H]1CSCSC[C@@H](NC(=O)[C@@H](N)Cc2ccc(O)cc2)C(=O)N[C@@H](Cc2ccc3ccccc3c2)C(=O)N[C@@H](Cc2ccccc2)C(=O)N1 (H-Y[dC][2Nal]FC-NH2; linker 2-5 via CH2) | – | 34 | – | 69 | – | – | 15 | 35 | 23 | – | 0.47 | – | > 10 | > 10
4 | NC(=O)[C@@H]1CSSC[C@@H](NC(=O)[C@@H](N)Cc2ccc(O)cc2)C(=O)N[C@@H](Cc2cccc3ccccc23)C(=O)N[C@@H](Cc2ccccc2)C(=O)N1 (H-Y[dC][1Nal]FC-NH2; disulfide 2-5) | – | 33 | – | 21 | – | – | 34 | 59 | 0 | – | 0.08 | – | > 10 | –
5 | NC(=O)[C@@H]1CSCSC[C@@H](NC(=O)[C@@H](N)Cc2ccc(O)cc2)C(=O)N[C@@H](Cc2ccccc2)C(=O)N[C@@H](Cc2cccc3ccccc23)C(=O)N1 (H-Y[dC]F[1Nal]C-NH2; linker 2-5 via CH2) | – | 100 | – | 6 | – | – | 5.2 | 87 | 22 | – | 0.61 | – | – | –
6 | NC(=O)[C@@H]1CSSC[C@@H](NC(=O)[C@@H](N)Cc2ccc(O)cc2)C(=O)N[C@@H](Cc2ccccc2)C(=O)N[C@@H](Cc2ccc3ccccc3c2)C(=O)N1 (H-Y[dC]F[2Nal]C-NH2; disulfide 2-5) | – | 90 | – | 5.9 | – | – | 11 | 49 | 2 | – | 1.2 | – | – | –
7 | NC(=O)[C@@H]1CSCSC[C@@H](NC(=O)[C@@H](N)Cc2ccc(O)cc2)C(=O)N[C@@H](Cc2cccc3ccccc23)C(=O)N[C@@H](Cc2ccccc2)C(=O)N1 (H-Y[dC][1Nal]FC-NH2; linker 2-5 via CH2) | – | 91 | – | 5.8 | – | – | 34 | 77 | 23 | – | 0.33 | – | > 10 | –
8 | NC(=O)[C@@H]1CSSC[C@@H](NC(=O)[C@@H](N)Cc2ccc(O)cc2)C(=O)N[C@@H](Cc2ccc3ccccc3c2)C(=O)N[C@@H](Cc2ccccc2)C(=O)N1 (H-Y[dC][2Nal]FC-NH2; disulfide 2-5) | – | 34 | – | 145 | – | – | 55 | 7.5 | 0.7 | – | 0.72 | – | > 10 | > 10
9 | C=CCN1C[C@H](C)N([C@H](c2ccc(C(=O)N(CC)CC)cc2)c2cccc(OC)c2)C[C@H]1C | – | – | – | – | 67 | – | – | – | – | – | – | – | – | –
